Reference: ChEMBL document CHEMBL1154777 (J Med Chem, 2009)
Calls of active or inactive are those of the source. The calls are words filed in the database; no cut-off is given here.

What was measured:
Mu-type opioid receptor [1] = target: T1, Mu-type opioid receptor (Homo sapiens, UniProt P35372); assay: Displacement of [3H]DAMGO from human mu opioid receptor expressed in CHO cells after 60 mins by liquid scintillation counting; assay type: cell-based
[2] = target: Delta-type opioid receptor (Homo sapiens, UniProt P41143); assay: Displacement of [3H]naltrindole from human delta opioid receptor expressed in CHO cells after 3 hrs by liquid scintillation counting; assay type: cell-based
Chain of Delta-type opioid receptor (P41143 whole entry): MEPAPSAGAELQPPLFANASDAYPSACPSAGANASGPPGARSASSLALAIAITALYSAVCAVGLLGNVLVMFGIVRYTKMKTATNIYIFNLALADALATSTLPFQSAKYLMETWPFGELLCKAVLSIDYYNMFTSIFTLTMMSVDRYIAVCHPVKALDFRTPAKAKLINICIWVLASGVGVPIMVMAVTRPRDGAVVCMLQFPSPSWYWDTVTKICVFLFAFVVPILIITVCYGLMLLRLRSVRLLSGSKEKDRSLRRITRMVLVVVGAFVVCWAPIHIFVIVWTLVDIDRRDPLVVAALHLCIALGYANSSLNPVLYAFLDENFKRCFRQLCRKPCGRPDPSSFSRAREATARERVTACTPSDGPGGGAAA
Procedure, shortened: (§1)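 Membranes from CHO cells stably expressing one human opioid receptor, incubated at 25 °C in 50 mM Tris-HCl pH 7.5 with radioligand: [3H]DAMGO 0.25 nM (60 min), [3H]U69,593 1 nM (60 min), [3H]naltrindole 0.2 nM (3 h). […] Filtered on glass fibre (PEI-soaked for kappa), washed, scintillation counted; IC50 by log-probit fit, Ki via Cheng–Prusoff.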

Homo sapiens = organism: Homo sapiens; assay: Selectivity ratio of Ki for human delta opioid receptor to Ki for human kappa opioid receptor
[3] = target: T2, Kappa-type opioid receptor (Homo sapiens, UniProt P41145); assay: Displacement of [3H]U69593 from human kappa opioid receptor expressed in CHO cells after 60 mins by liquid scintillation counting; assay type: cell-based; procedure, shortened: as §1
T2 sequence (P41145 whole entry): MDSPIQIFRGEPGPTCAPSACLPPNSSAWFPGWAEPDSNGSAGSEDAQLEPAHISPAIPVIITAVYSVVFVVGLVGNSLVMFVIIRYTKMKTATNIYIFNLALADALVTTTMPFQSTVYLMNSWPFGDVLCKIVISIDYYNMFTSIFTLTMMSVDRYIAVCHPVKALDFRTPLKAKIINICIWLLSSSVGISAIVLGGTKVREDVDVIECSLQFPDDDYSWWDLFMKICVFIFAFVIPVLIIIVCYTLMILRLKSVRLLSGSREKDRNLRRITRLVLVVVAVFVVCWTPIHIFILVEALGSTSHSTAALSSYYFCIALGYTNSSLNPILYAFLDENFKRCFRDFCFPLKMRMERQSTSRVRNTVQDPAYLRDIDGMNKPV

Mu-type opioid receptor [4] = target: T1, Mu-type opioid receptor; assay: Agonist activity at human mu opioid receptor expressed in CHO cells assessed as maximal stimulation of [35S]GTPgammaS binding relatiev to DAMGO; assay type: functional, cell-based
Procedure, shortened: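 12 concentrations of each compound incubated with CHO cells expressing the mu receptor; [35S]GTPγS binding stimulation measured, maximal stimulation taken as Emax.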

[5] = target: T2, Kappa-type opioid receptor; assay: Antagonist activity at human kappa opioid receptor expressed in CHO cells assessed as inhibition of U50488-stimulated [35S]GTPgammaS binding; assay type: functional, cell-based
[6] = target: T2, Kappa-type opioid receptor; assay: Agonist activity at human kappa opioid receptor expressed in CHO cells assessed as stimulation of [35S]GTPgammaS binding; assay type: functional, cell-based
Procedure, shortened: (§2)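 Agonist mode: 12 concentrations of each compound incubated with CHO cells expressing the receptor named in the line; agonist-stimulated [35S]GTPγS binding measured.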

Mu-type opioid receptor [7] = target: T1, Mu-type opioid receptor; assay: Antagonist activity at human mu opioid receptor expressed in CHO cells assessed as inhibition of DAMGO-stimulated [35S]GTPgammaS binding; assay type: functional, cell-based
Mu-type opioid receptor [8] = target: T1, Mu-type opioid receptor; assay: Agonist activity at human mu opioid receptor expressed in CHO cells assessed as stimulation of [35S]GTPgammaS binding; assay type: functional, cell-based
[9] = target: T2, Kappa-type opioid receptor; assay: Agonist activity at human kappa opioid receptor expressed in CHO cells assessed as maximal stimulation of [35S]GTPgammaS binding relatiev to U50488; assay type: functional, cell-based; procedure, shortened: as §2
Mu-type opioid receptor [10] = target: T1, Mu-type opioid receptor; assay: Antagonist activity at human mu opioid receptor expressed in CHO cells assessed as inhibition of DAMGO-stimulated [35S]GTPgammaS binding at 10 uM; assay type: functional, cell-based
[11] = Chemical stability assessed as hydrolysis half life in presence of porcine liver esterase; assay type: ADME; conditions: pig, isolated protein
[12] = Chemical stability at pH 7.4 buffer assessed as hydrolysis half life; assay type: physicochemical

T1 sequence (P35372 whole entry): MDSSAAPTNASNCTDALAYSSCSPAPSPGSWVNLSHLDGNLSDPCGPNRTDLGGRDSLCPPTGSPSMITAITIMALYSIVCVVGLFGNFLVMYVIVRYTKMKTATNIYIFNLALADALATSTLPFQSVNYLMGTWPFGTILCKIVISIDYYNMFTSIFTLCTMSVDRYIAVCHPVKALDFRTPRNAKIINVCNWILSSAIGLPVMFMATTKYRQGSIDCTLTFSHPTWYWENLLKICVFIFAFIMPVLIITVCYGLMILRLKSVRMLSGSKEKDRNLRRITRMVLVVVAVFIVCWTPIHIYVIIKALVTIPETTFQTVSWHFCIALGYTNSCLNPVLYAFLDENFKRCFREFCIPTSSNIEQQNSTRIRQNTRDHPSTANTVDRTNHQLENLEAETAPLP

| SMILES | Ki (Mu-type opioid receptor [1]) [nM] | Ki [2] [nM] | Ratio Ki (Homo sapiens) | Ki [3] [nM] | Emax (Mu-type opioid receptor [4]) [%] | IC50 [5] | Imax [5] | EC50 [6] [nM] | Imax (Mu-type opioid receptor [7]) | IC50 (Mu-type opioid receptor [7]; read-out: IC50) [nM] | EC50 (Mu-type opioid receptor [8]) [nM] | Emax [9] [%] | Imax (Mu-type opioid receptor [10]) [%] | IC50 (Mu-type opioid receptor [7]; cho) | t1/2 [11] [h] | t1/2 [12] [h] |
| --- | --- | --- | --- | --- | --- | --- | --- | --- | --- | --- | --- | --- | --- | --- | --- | --- |
| COC(=O)C(C)CCCCCCC(C)C(=O)Oc1ccc2c(c1)[C@@]13CCCC[C@H]1[C@@H](C2)N(CC1CCC1)CC3 (stereo partly drawn) | 1.7 | 42 | 45 | 0.94 |  |  |  |  |  |  |  |  |  |  |  |  |
| C=CCN1CC[C@]23c4c5ccc(OC(=O)CCCCCCCCC(=O)Oc6ccc7c(c6)[C@@]68CCCC[C@H]6C(C7)N(CC6CCC6)CC8)c4O[C@H]2CCC[C@H]3[C@H]1C5 | 0.43 | 39 | 300 | 0.13 | 34 | Not Active | inactive | 1.6 | 73% | 25 | 2 | 86 |  |  |  |  |
| CC(CCCCCCC(C)C(=O)Oc1ccc2c(c1)[C@@]13CCCC[C@H]1[C@@H](C2)N(CC1CCC1)CC3)C(=O)O (stereo partly drawn) | 0.46 | 20 | 48 | 0.42 | 25 | Not Active | inactive | 4.9 |  |  | 13 | 58 | 48 | Not Active |  |  |
| CC(C)(CCCCCCC(C)(C)C(=O)Oc1ccc2c(c1)[C@@]13CCCC[C@H]1[C@@H](C2)N(CC1CCC1)CC3)C(=O)O | 47 | 390 | 22 | 18 |  |  |  |  |  |  |  |  |  |  |  |  |
| CC(CCCCC(C)C(=O)Oc1ccc2c(c1)[C@@]13CCCC[C@H]1[C@@H](C2)N(CC1CCC1)CC3)C(=O)Oc1ccc2c(c1)[C@@]13CCCC[C@H]1[C@@H](C2)N(CC1CCC1)CC3 (stereo partly drawn) | 2.9 | 50 | 23 | 2.2 |  |  |  |  |  |  |  |  |  |  | 1.9 | 3.68 |
| O=C(O)CCCCCCCCC(=O)Oc1ccc2c(c1)[C@@]13CCCC[C@H]1[C@@H](C2)N(CC1CCC1)CC3 | 0.71 | 18 |  | 0.29 | 110 | Not Active | inactive | 2.8 | inactive |  | 3 | 75 |  | Not Active |  |  |
| CC(C)(CCCCCCC(C)(C)C(=O)Oc1ccc2c(c1)[C@@]13CCCC[C@H]1[C@@H](C2)N(CC1CCC1)CC3)C(=O)OCc1ccccc1 | 8.6 | 210 | 45 | 4.7 |  |  |  |  |  |  |  |  |  |  |  |  |
| O=C(CCCCCCCCC(=O)Oc1ccc2c(c1)[C@@]13CCCC[C@H]1[C@@H](C2)N(CC1CCC1)CC3)Oc1ccc2c(c1)[C@@]13CCCC[C@H]1[C@@H](C2)N(CC1CCC1)CC3 |  |  | 90 |  |  | Not Active | inactive |  | 44% |  |  | 65 |  |  | 1.83 | 0.767 |
| CC(C)(CCCCCCC(C)(C)C(=O)Oc1ccc2c(c1)[C@@]13CCCC[C@H]1[C@@H](C2)N(CC1CCC1)CC3)C(=O)Oc1ccc2c(c1)[C@@]13CCCC[C@H]1[C@@H](C2)N(CC1CCC1)CC3 | 0.47 | 15 | 32 | 0.47 | 40 | Not Active | inactive | 6.4 | 50% | 81 | 11 | 60 |  |  | 1.67 | 1.68 |
| CC(CCCCCCC(C)C(=O)Oc1ccc2c(c1)[C@@]13CCCC[C@H]1[C@@H](C2)N(CC1CCC1)CC3)C(=O)Oc1ccc2c(c1)[C@@]13CCCC[C@H]1[C@@H](C2)N(CC1CCC1)CC3 (stereo partly drawn) | 0.95 | 37 | 60 | 0.62 | 26 | Not Active | inactive | 7.3 | 50% | 140 | 7.1 | 54 |  |  | 2.18 | 1.38 |
